Screens deposited in PubChem BioAssay by several laboratories.
Shown are actives, neighbours in structure and some others; about 4.2% of the full set was active somewhere.
UPR CHOP act: activators of apoptotic arm of unfolded protein response (CHOP). CHO-CHOP luciferase reporter, UPR activation, luminescence; percent of tunicamycin response over DMSO baseline. activation, % at 10 µM. actives 0.34% (n = 330,000);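 active means at 10 µM dose, activation of 40% or more, normalized to positive control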;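 further: 100% = tunicamycin at 10 µg/mL and 0% = DMSO alone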
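Assay system: CHO cells with stable CHOP pathway luciferase reporter; Buffer or medium: F12 plus 10% serum; Times: 16-18 h cell attachment, then 6 h compound exposure, 37 °C; Signal: luciferase luminescence; Read-out basis: percent activation relative to tunicamycin control; Control set: tunicamycin high control, DMSO low control.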
ANO1 activ: activators or potentiators of mouse TMEM16A chloride channel | Q8BHY3 | HEK293 TMEM16A/YFP-H148Q/I152L, iodide quench fluorescence; active compounds read low | B-score at 10 µM | actives 0.3% (n = 340,000);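 active means fluorescence-ratio B-score plate-corrected deviation score at least 3 library SD below zero, with starting fluorescence score within 5 deviations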;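 further: channel opened by trigger with iodide after compound preincubation; score built on the fluorescence ratio of max minus min over baseline; more negative score means more quench and so TMEM16A activation or potentiation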
CHOP inh: inhibitors of CHOP induction in ER stress response; AID 2732; CHO-K1 CHOP-promoter luciferase, tunicamycin-induced, 15-18 h; actives 3.8% (n = 220,000); inhibition, % at 10 µM;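 active means compounds that reduced the stress-induced luciferase reporter signal by more than about 70% of percent inhibition, limit read from the data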;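 further: 0% = tunicamycin plus vehicle and 100% = wells without tunicamycin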
Lipid droplet: hepatic lipid droplet formation modulation | inhibition, % at 6.5 µM | actives 0.4% (n = 240,000) | AML12 mouse hepatocytes, oleate lipid droplets, BODIPY imaging;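 active means lipid droplet intensity inhibited by at least 50%, with more than 500 cells counted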
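Assay system: AML12 hepatocytes (mouse) / Also added: 100 µM oleic acid challenge / Times: overnight treatment with compound plus oleate / Detection: high-content imaging of BODIPY-stained droplets and DAPI nuclei / Evaluation: % inhibition of lipid droplet signal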
ANO1 block: inhibitors of mouse TMEM16A calcium-activated chloride channel | actives 1.2% (n = 310,000) | AID 588511 | normalized B-score (activity score, 25-100; higher = stronger inhibition) at 10 µM | HEK293 TMEM16A/YFP iodide influx fluorescence, ionomycin | Q8BHY3;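 active means ratio plate-corrected score three or more library SD toward inhibition, starting fluorescence score within five deviations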;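 further: score derived from kinetic fluorescence span divided by baseline fluorescence per well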
UPR XBP1 act: adaptive UPR (XBP1) activation | CHO-XBP1 luciferase reporter, IRE1-XBP1 UPR activation, luminescence; percent of tunicamycin response, DMSO as zero | activation, % at 20 µM | actives 0.33% (n = 330,000);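 active means versus positive control, 20 µM dose yields 30% or more activation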;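 further: 100% = tunicamycin at 10 µg/mL and 0% = DMSO only wells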
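incubation = overnight seeding at 37 °C, 6 h compound treatment at 37 °C | assay system = CHO-XBP1 cells stably carrying IRE1-XBP1-driven luciferase reporter | input = 1000 cells per well | detection = luciferase luminescence | dosing = single point, 20 µM final compound, 1% DMSO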
TMEM16A reconf: reconfirmed blocker of mouse TMEM16A calcium-activated chloride channel | actives 39% (n = 2,300) | HEK293 TMEM16A/YFP-H148Q, iodide quench fluorescence; ionomycin added to raise cell calcium | shares compounds with ANO1 block | AID 652189 | inhibition, % at 10 µM;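 active means mean duplicate percent inhibition, scaled so buffer wells are 0 and the reference blocker 100, over three buffer SD above buffer mean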
TMEM16A Ca cntr: calcium mobilization counter-screen hit for TMEM16A inhibitor series; shares compounds with ANO1 block; TMEM16A/YFP HEK293, Fluo4 calcium mobilization; calcium response (% of ionomycin), % at 10 µM; actives 2% (n = 2,300);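 active means duplicate-averaged calcium signal over 20% of the ionomycin maximum, relative to buffer baseline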;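 further: each well's signal is peak minus trough fluorescence divided by its pre-addition baseline; 0% = buffer wells and 100% = ionomycin wells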
YFP-HEK293 quench: parental YFP-HEK293 iodide quench counter-screen activity | shares compounds with ANO1 block | ionomycin | YFP ratio F(max-min)/F0 at 10 µM | 2,300 tested, under 10 active;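 active means yellow fluorescent protein signal ratio exceeding the buffer control mean by over 5 SD of those controls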;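 further: ratio is mean of duplicate wells from kinetic YFP trace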
ClC-1 inh: blocks the rat ClC-1 voltage-dependent chloride channel; shares compounds with ANO1 block; CHO ClC-1-YFP, iodide influx fluorescence quench; iodide control reads 0, buffer control 100; ratio percent, % at 10 µM; 2,300 tested, under 10 active;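 active means duplicate-mean ratio percent above the mean of iodide-only control wells, which defines zero, plus 5 of their SD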;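 further: higher percent means stronger block of ClC-1 iodide influx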
Target sequence (P35524 whole entry, looked up): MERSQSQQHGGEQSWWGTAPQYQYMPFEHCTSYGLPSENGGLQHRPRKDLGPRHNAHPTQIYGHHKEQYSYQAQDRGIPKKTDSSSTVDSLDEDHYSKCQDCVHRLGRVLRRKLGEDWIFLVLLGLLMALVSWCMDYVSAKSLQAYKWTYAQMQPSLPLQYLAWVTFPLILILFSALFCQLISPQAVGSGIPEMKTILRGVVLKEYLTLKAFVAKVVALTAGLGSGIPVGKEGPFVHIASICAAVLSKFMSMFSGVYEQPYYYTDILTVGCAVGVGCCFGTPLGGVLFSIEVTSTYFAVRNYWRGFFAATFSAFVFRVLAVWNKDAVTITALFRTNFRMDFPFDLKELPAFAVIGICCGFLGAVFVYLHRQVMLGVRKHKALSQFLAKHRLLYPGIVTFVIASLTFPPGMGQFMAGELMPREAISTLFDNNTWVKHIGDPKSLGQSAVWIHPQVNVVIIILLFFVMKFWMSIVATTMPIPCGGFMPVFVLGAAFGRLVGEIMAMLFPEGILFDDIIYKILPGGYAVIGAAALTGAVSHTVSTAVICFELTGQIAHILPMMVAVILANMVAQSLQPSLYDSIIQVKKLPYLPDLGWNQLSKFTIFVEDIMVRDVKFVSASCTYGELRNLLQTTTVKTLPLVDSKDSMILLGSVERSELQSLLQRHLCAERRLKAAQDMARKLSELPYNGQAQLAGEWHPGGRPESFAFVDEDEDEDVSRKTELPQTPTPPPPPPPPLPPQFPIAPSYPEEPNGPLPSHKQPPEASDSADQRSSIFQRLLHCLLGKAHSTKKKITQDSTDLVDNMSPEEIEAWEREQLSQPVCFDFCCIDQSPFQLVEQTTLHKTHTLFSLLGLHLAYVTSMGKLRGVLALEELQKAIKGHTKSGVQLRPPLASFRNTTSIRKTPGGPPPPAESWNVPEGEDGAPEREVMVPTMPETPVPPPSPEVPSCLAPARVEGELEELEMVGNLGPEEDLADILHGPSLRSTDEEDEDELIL
Active calls of the source: *; i = inactive; ? = inconclusive; / = no result given.

SMILES	UPR CHOP act	ANO1 activ	CHOP inh	Lipid droplet	ANO1 block	UPR XBP1 act	TMEM16A reconf	TMEM16A Ca cntr	YFP-HEK293 quench	ClC-1 inh
CC(C)c1ccc(OCC(=O)Nc2ccncc2)cc1	2.1	i	/	/	25*	-1.7	i	i	-0.973	-12.5
CCN(CC)c1nc(OCCNC(=O)Nc2ccccc2)nc(N(CC)CC)n1	-1.3	i	90.0*	1.5	100*	-4.1	19.5%*	i	-1.02	-11.0
CCN(CC)S(=O)(=O)c1cc(NS(=O)(=O)c2cccc(Cl)c2)ccc1C	2.2	i	36.3	-19.3	25*	-3.1	28.0%*	i	-1.03	-10.5
C=CCNc1nc(-c2cccc(OC)c2O)nc2ccccc12	-0.5	i	10.9	/	i	11.0	/	/	/	/
CCC(=O)N1CCc2cc(Br)c(S(=O)(=O)CCC(=O)NCCc3ccccc3)cc21	/	i	/	/	/	/	/	/	/	/
CCN(Cc1ccccc1)S(=O)(=O)c1ccc2oc(C(=O)O)c(C)c2c1	-0.5	i	-11.0	0.1	25*	1.1	i	i	-1.18	1.5
O=c1cc(N2CCOCC2)oc2c(-c3ccccc3)cccc12	/	/	-3.6	/	/	/	/	/	/	/
CCC1(C)Cc2c(sc3[nH]c(=O)[nH]c(=O)c23)CS1 (stereo not given)	-1.6	i	-11.8	/	100*	0.0	i	i	-1.13	-9.5
CCOc1ccc(CONS(=O)(=O)c2ccc(NC(C)=O)cc2)cc1Cl	-1.4	i	26.2	-11.5	25*	-2.1	23.0%*	i	-1.08	-7.5
Cc1cccc(C)c1NS(=O)(=O)c1ccc(-c2cnc(C3CC3)o2)cc1	0.0	i	/	?	25*	15.9	29.0%*	i	-1.15	-3.5
CCOC(=O)Cc1csc(NC(=O)c2csc(C)c2)n1	-1.0	i	19.8	-4.6	100*	0.8	42.0%*	i	-1.31	-7.0
Cc1ccc(C(=O)Nc2ncc([N+](=O)[O-])s2)cc1	/	i	/	-33.0	25*	/	50.5%*	i	-0.98	-27.0
Cc1ccc2nc(N3CCC(C(=O)O)CC3)nc(-c3ccccc3)c2c1	-2.0	i	-1.4	/	i	1.6	/	/	/	/
Cc1ccc(NC(=O)Cn2cnc3c(NCc4ccccc4)ncnc32)cc1C	2.0	/	/	/	/	2.0	/	/	/	/
S=C(NCc1ccc(Cl)cc1Cl)NC1CCCCC1	-0.2	i	62.4	-23.2	25*	-2.6	52.5%*	i	-0.976	-16.5
Cc1ccc(NC(=O)c2ccccc2OCc2ccc([N+](=O)[O-])cc2)nc1	-1.5	i	17.7	31.5	i	-0.3	/	/	/	/
Cc1ccccc1NC(=O)C1CCCN1S(=O)(=O)c1ccc2c(c1)n(C)c(=O)c(=O)n2C (stereo not given)	-3.9	i	-10.1	-5.3	25*	-0.8	i	i	-1.13	5.0
Cc1ccc(OCC(=O)N2CCN(S(C)(=O)=O)CC2)cc1	1.3	i	3.7	-16.8	i	-0.5	/	/	/	/
COc1cc(OC)cc(N(C(=O)c2snc(C(N)=O)c2N)C(C(=O)NCC2CCCO2)c2ccc(C)o2)c1 (stereo not given)	0.5	i	/	6.9	i	-8.1	/	/	/	/
O=C(Nc1ccc(N2CCOCC2)cc1)c1cnccn1	-8.1	i	/	-6.1	i	-12.1	/	/	/	/
CCOC(=O)N1CCC(N2Cc3cccc(C(=O)NCC4CCN(CC(C)C)C4)c3C2=O)CC1 (stereo not given)	-0.3	i	8.5	/	100*	-3.9	i	i	-1.29	-6.0
COc1ccc(C2=NOC(C(=O)NCC(C)C)C2)cc1 (stereo not given)	1.9	i	-0.2	/	100*	-0.5	i	i	-0.974	-10.5
Cc1ccc(-c2csc(NC(=O)CSC3=NCCS3)n2)cc1	4.7	i	29.1	-16.8	100*	1.7	51.0%*	i	-0.901	-14.0
Cc1ccc(SC[C@H](C)CN2CC[C@H](C(C)(C)C)CCC2=O)cc1	-0.5	i	/	/	100*	-0.3	38.0%*	i	-0.894	-0.5
Cc1ccc(CNC(=O)CNC(=O)c2ccc(Br)o2)cc1	0.9	i	/	-10.4	i	-4.2	/	/	/	/
SMILES	UPR CHOP act	ANO1 activ	CHOP inh	Lipid droplet	ANO1 block	UPR XBP1 act	TMEM16A reconf	TMEM16A Ca cntr	YFP-HEK293 quench	ClC-1 inh
COc1ccc(-c2csc(Nc3cc(C)ccn3)n2)cc1OC	8.3	i	/	3.7	25*	3.2	23.5%*	i	-0.743	-10.5
Nc1ccc(C(=O)N/N=C/c2sc(N3CCOCC3)nc2-c2ccccc2)cc1	2.1	i	-28.6	-9.6	i	-0.1	/	/	/	/
Cc1cc(C(=O)OCC(=O)Nc2ccccc2C)c(C)o1	1.4	i	/	/	/	-1.8	/	/	/	/
CCOC(=O)c1c(NC(=O)C(C)Sc2nnc(C)c(=O)[nH]2)sc2c1CCCC2 (stereo not given)	-0.6	i	/	-1.5	i	1.2	/	/	/	/
FC(F)(F)c1ccc(N2CCN(c3cc(-c4ccccc4)nc4ncnn34)CC2)nc1	3.3	i	74.1*	/	100*	-4.9	35.5%*	i	-0.791	-20.0
O=C(NCCc1ccc(Cl)cc1)C1CCN(c2cnccn2)CC1	-0.8	i	30.7	/	100*	0.0	i	i	-0.988	-15.0
O=S(=O)(NCCN1CCN(S(=O)(=O)c2ccccc2F)CC1)c1ccccc1F	1.1	i	/	/	/	2.3	/	/	/	/
O=C(Nc1ccc(F)cc1F)N1CCCN(c2ccc(C(F)(F)F)cn2)CC1	0.0	i	4.0	-18.7	25*	-2.6	18.5%*	i	-1.07	1.0
N=c1oc2ccc(Br)cc2cc1C(=O)NCc1ccccc1	1.1	i	/	-2.2	i	0.7	/	/	/	/
O=C(NC1CCCCC1)C(c1ccco1)N(CCc1ccccc1)C(=O)C(F)(F)F (stereo not given)	-0.9	i	5.4	-40.0	i	-2.3	/	/	/	/
